# From PMC5538152 (Pharmacognosy Magazine, 2017)
# Assays:
# [1] = test system: CCD-18Co normal human colon fibroblast cell line; assay: In vitro cytotoxicity assay; format: cell-based; conditions: 72 h
# HT29 cells [2] = assay: Cell cycle analysis; format: cell-based, human; conditions: 72 h; for Percentage of cells in G2-M phase (Dip G2): untreated 7.70%; for Percentage of cells in G0-G1 phase (Dip G1): untreated 65.54%
# caspase 8 in HT29 cells = assay: Active caspase 8 by flow cytometry; format: cell-based, human; conditions: 72 h of treatment
# In short: (§1)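 HT29 cells were seeded at 1 × 10^5 cells/ml overnight, then exposed to test compound at 8, 14 or 28 μM for 72 h (37°C, 5% CO2), with untreated cells in 0.5% DMSO as control. Harvested, PBS-washed cells were labelled 45 min at 37°C with FITC-IETD-FMK (caspase 8) or FITC-LEHD-FMK (caspase 9), then washed and read by flow cytometry in FL1. Means ± SD, ≥3 independent experiments.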
# caspase 9 in HT29 cells = assay: Active caspase 9 by flow cytometry; format: cell-based, human; conditions: 72 h of treatment
# In short: as §1
# HT29 cells [3] = assay: Cell morphology by phase contrast microscopy; format: cell-based, human; conditions: 8, 14, 28 μM; dose- and time-dependent
# HT29 cells [4] = assay: Nuclear morphology by Hoechst 33342/propidium iodide staining; format: cell-based, human; conditions: 8 μM, 48 h
# In short: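 Overnight cultures (1 × 10^5 cells/ml) were given test compound at 8, 14 or 28 μM or 0.5% DMSO for 48 h at 37°C, 5% CO2. Cells were harvested, washed in cold PBS and incubated with Hoechst 33342 (10 μg/ml) for 7 min at 37°C. PI (2.5 μg/ml) was then added for 15 min in the dark at room temperature. Cells were dried on slides and nuclei examined by fluorescence microscopy at ×630.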
# [5] = test system: DLD-1 colon carcinoma cell line; conditions: read-out: IC50 against DLD-1; cited from earlier work
# [6] = test system: HeLa cervical carcinoma cell line; conditions: read-out: IC50 against HeLa; cited from earlier work
# caspase 8 and caspase 9 = conditions: cited from earlier work
Compound,Toxicity to normal colon cells (words) ([1]; listed as Rutamarin),Toxicity to normal colon cells (words) ([1]; listed as rutamarin),"IC50 ([1]; Homo sapiens, CCD-18Co, read-out: IC50 (μM), CCD-18Co, 72 h of incubation, SRB) [µM]",Percentage of cells in G2-M phase (Dip G2) (HT29 cells [2]; 8 μM) [%],Percentage of cells in G0-G1 phase (Dip G1) (HT29 cells [2]; 8 μM) [%],Percentage of cells in G2-M phase (Dip G2) (HT29 cells [2]; 14 μM) [%],Percentage of cells in G0-G1 phase (Dip G1) (HT29 cells [2]; 14 μM) [%],Percentage of cells in G2-M phase (Dip G2) (HT29 cells [2]; 28 μM) [%],Percentage of cells in G0-G1 phase (Dip G1) (HT29 cells [2]; 28 μM) [%],Caspase 8 activation relative to untreated cells (caspase 8 in HT29 cells) [fold],Caspase 9 activation relative to untreated cells (caspase 9 in HT29 cells) [fold],Cellular morphological changes (HT29 cells [3]),Nuclear morphology (HT29 cells [4]),IC50 [5] [µM],IC50 [6] [µM],Caspase activation (caspase 8 and caspase 9)
"C=CC(C)(C)c1cc2cc3c(cc2oc1=O)OC(C(C)(C)OC(C)=O)C3 (stereo not shown) [Rutamarin (8), rutamarin]",not toxic to CCD-18Co cells,exerted no damage against the normal cells,≥ 100,12.05,75.26,12.60,76.20,15.24,76.58,15,4,"apoptotic bodies, cell shrinkage, detachment, and rounding were observed",chromatin condensation,37.5,50.7,
CCCC(=O)c1c(O)c(C/C=C(\C)CCC=C(C)C)c(O)c2c([C@@H](O)CC)cc(=O)oc12 [kayeassamin A],,,,,,,,,,,,,,,,activate caspase 8 more than caspase 9
